# In article PMC6606825 (Journal of Ginseng Research, 2018):
# Experiment: Pharmacokinetics of CK and its metabolite 20
# Format: in vivo, healthy Chinese volunteers
# How it was run: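 Healthy adults given one oral tablet dose fasting (overnight, or 10 h in a crossover food-effect arm); 30 subjects from the 100/200/400 mg groups were pooled with 24 from 200 mg fasting periods. Plasma was stored at −70°C, extracted with MTBE plus internal standards and assayed by LC-MS/MS. Cmax was observed and AUClast calculated by linear trapezoid, each divided by dose. The metabolite/parent ratio was also calculated. Genotyping used Sequenom MassARRAY, and log-transformed values were compared by one-way ANOVA.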
# [1] = ABCC4 rs2274406 TT (first line), mean (SD)
# [2] = ABCC4 rs2274406 TT (third line), mean (SD)
# [3] = ABCG2 rs2054576 AA (first line), mean (SD)
# [4] = ABCG2 rs2054576 AA (third line), mean (SD)
compound,measurement,setting,value
"CC(C)=CCC[C@](C)(O)[C@H]1CC[C@]2(C)[C@@H]1[C@H](O)C[C@@H]1[C@@]3(C)CC[C@H](O)C(C)(C)[C@@H]3CC[C@]12C [20(S)-PPD, 20(S)-protopanaxadiol]",Ratio 20(S)-PPD/CK AUClast/D,"ABCC4 rs1151471 TT, mean (SD)",2.12 (2.57) %
same,Ratio 20(S)-PPD/CK Cmax/D,"ABCC4 rs1151471 TT, mean (SD)",0.52 (0.50) %
same,20(S)-PPD AUClast/D,"ABCC4 rs1189437 GG, n = 1",3.78 (−)
same,20(S)-PPD Cmax/D,"ABCC4 rs1189437 GG, n = 1",0.11 (−)
same,Ratio 20(S)-PPD/CK AUClast/D,"ABCC4 rs1189437 GG, n = 1",31.18 (−) %
same,Ratio 20(S)-PPD/CK Cmax/D,"ABCC4 rs1189437 GG, n = 1",6.05 (−) %
same,20(S)-PPD AUClast/D,"ABCC4 rs1189437 GT, mean (SD)",1.25 (0.80)
same,20(S)-PPD Cmax/D,"ABCC4 rs1189437 GT, mean (SD)",0.05 (0.03)
same,Ratio 20(S)-PPD/CK AUClast/D,"ABCC4 rs1189437 GT, mean (SD)",7.87 (7.32) %
same,Ratio 20(S)-PPD/CK Cmax/D,"ABCC4 rs1189437 GT, mean (SD)",2.35 (2.55) %
same,20(S)-PPD AUClast/D,"ABCC4 rs1189437 TT, mean (SD)",0.54 (0.49)
same,20(S)-PPD Cmax/D,"ABCC4 rs1189437 TT, mean (SD)",0.02 (0.02)
same,Ratio 20(S)-PPD/CK AUClast/D,"ABCC4 rs1189437 TT, mean (SD)",2.03 (2.50) %
same,Ratio 20(S)-PPD/CK Cmax/D,"ABCC4 rs1189437 TT, mean (SD)",0.50 (0.49) %
same,20(S)-PPD AUClast/D,"ABCC4 rs1751034 TC, mean (SD)",1.51 (1.01)
same,20(S)-PPD Cmax/D,"ABCC4 rs1751034 TC, mean (SD)",0.05 (0.04)
same,Ratio 20(S)-PPD/CK Cmax/D,"ABCC4 rs1751034 TC, mean (SD)",2.88 (2.68) %
same,20(S)-PPD AUClast/D,"ABCC4 rs1751034 TT, mean (SD)",0.59 (0.51)
same,20(S)-PPD Cmax/D,"ABCC4 rs1751034 TT, mean (SD)",0.02 (0.02)
same,Ratio 20(S)-PPD/CK AUClast/D,"ABCC4 rs1751034 TT, mean (SD)",2.17 (2.45) %
same,Ratio 20(S)-PPD/CK Cmax/D,"ABCC4 rs1751034 TT, mean (SD)",0.55 (0.50) %
same,20(S)-PPD AUClast/D,"ABCC4 rs2274406 CT, mean (SD)",0.77 (0.73)
same,20(S)-PPD Cmax/D,"ABCC4 rs2274406 CT, mean (SD)",0.03 (0.03)
same,Ratio 20(S)-PPD/CK AUClast/D,"ABCC4 rs2274406 CT, mean (SD)",3.81 (4.77) %
same,Ratio 20(S)-PPD/CK Cmax/D,"ABCC4 rs2274406 CT, mean (SD)",1.15 (1.88) %
same,20(S)-PPD AUClast/D,[1],0.78 (0.55)
same,20(S)-PPD Cmax/D,[1],0.03 (0.03)
same,Ratio 20(S)-PPD/CK AUClast/D,[1],2.75 (2.87) %
same,Ratio 20(S)-PPD/CK Cmax/D,[1],0.63 (0.46) %
same,20(S)-PPD AUClast/D,[2],0.97 (1.01)
same,20(S)-PPD Cmax/D,[2],0.03 (0.03)
same,Ratio 20(S)-PPD/CK AUClast/D,[2],6.34 (9.72) %
same,Ratio 20(S)-PPD/CK Cmax/D,[2],1.49 (1.93) %
same,20(S)-PPD AUClast/D,"ABCC4 rs2274407 CA, mean (SD)",0.70 (0.61)
same,20(S)-PPD Cmax/D,"ABCC4 rs2274407 CA, mean (SD)",0.03 (0.02)
same,Ratio 20(S)-PPD/CK AUClast/D,"ABCC4 rs2274407 CA, mean (SD)",3.96 (6.67) %
same,Ratio 20(S)-PPD/CK Cmax/D,"ABCC4 rs2274407 CA, mean (SD)",1.04 (1.40) %
same,20(S)-PPD AUClast/D,"ABCC4 rs2274407 CC, mean (SD)",0.87 (0.83)
same,20(S)-PPD Cmax/D,"ABCC4 rs2274407 CC, mean (SD)",0.03 (0.03)
same,Ratio 20(S)-PPD/CK AUClast/D,"ABCC4 rs2274407 CC, mean (SD)",4.39 (6.18) %
same,Ratio 20(S)-PPD/CK Cmax/D,"ABCC4 rs2274407 CC, mean (SD)",1.18 (1.84) %
same,20(S)-PPD AUClast/D,"ABCC4 rs4148546 AA, mean (SD)",1.01 (0.97)
same,20(S)-PPD Cmax/D,"ABCC4 rs4148546 AA, mean (SD)",0.03 (0.03)
same,Ratio 20(S)-PPD/CK AUClast/D,"ABCC4 rs4148546 AA, mean (SD)",6.66 (9.45) %
same,Ratio 20(S)-PPD/CK Cmax/D,"ABCC4 rs4148546 AA, mean (SD)",1.37 (1.86) %
same,20(S)-PPD AUClast/D,"ABCC4 rs4148546 GA, mean (SD)",0.87 (0.75)
same,20(S)-PPD Cmax/D,"ABCC4 rs4148546 GA, mean (SD)",0.03 (0.03)
same,Ratio 20(S)-PPD/CK AUClast/D,"ABCC4 rs4148546 GA, mean (SD)",4.17 (4.77) %
same,Ratio 20(S)-PPD/CK Cmax/D,"ABCC4 rs4148546 GA, mean (SD)",1.32 (1.94) %
same,20(S)-PPD AUClast/D,"ABCC4 rs4148546 GG, mean (SD)",0.47 (0.46)
same,20(S)-PPD Cmax/D,"ABCC4 rs4148546 GG, mean (SD)",0.02 (0.02)
same,Ratio 20(S)-PPD/CK AUClast/D,"ABCC4 rs4148546 GG, mean (SD)",1.34 (1.47) %
same,Ratio 20(S)-PPD/CK Cmax/D,"ABCC4 rs4148546 GG, mean (SD)",0.41 (0.46) %
same,20(S)-PPD AUClast/D,[3],0.78 (0.79)
same,20(S)-PPD Cmax/D,[3],0.03 (0.03)
same,Ratio 20(S)-PPD/CK AUClast/D,[3],4.17 (5.11) %
same,Ratio 20(S)-PPD/CK Cmax/D,[3],1.26 (1.98) %
same,20(S)-PPD AUClast/D,[4],2.05 (1.51)
same,20(S)-PPD Cmax/D,[4],0.06 (0.04)
same,Ratio 20(S)-PPD/CK AUClast/D,[4],12.95 (15.83) %
same,Ratio 20(S)-PPD/CK Cmax/D,[4],2.56 (3.02) %
same,20(S)-PPD AUClast/D,"ABCG2 rs2054576 GA, mean (SD)",0.73 (0.53)
same,20(S)-PPD Cmax/D,"ABCG2 rs2054576 GA, mean (SD)",0.03 (0.02)
same,Ratio 20(S)-PPD/CK AUClast/D,"ABCG2 rs2054576 GA, mean (SD)",3.30 (5.27) %
same,Ratio 20(S)-PPD/CK Cmax/D,"ABCG2 rs2054576 GA, mean (SD)",0.83 (1.11) %
same,20(S)-PPD AUClast/D,"ABCG2 rs2231142 GG, mean (SD)",0.62 (0.53)
same,20(S)-PPD Cmax/D,"ABCG2 rs2231142 GG, mean (SD)",0.02 (0.02)
same,Ratio 20(S)-PPD/CK AUClast/D,"ABCG2 rs2231142 GG, mean (SD)",2.95 (3.04) %
same,Ratio 20(S)-PPD/CK Cmax/D,"ABCG2 rs2231142 GG, mean (SD)",0.78 (0.71) %
same,20(S)-PPD AUClast/D,"ABCG2 rs2231142 GT, mean (SD)",0.88 (0.83)
same,20(S)-PPD Cmax/D,"ABCG2 rs2231142 GT, mean (SD)",0.03 (0.04)
same,Ratio 20(S)-PPD/CK AUClast/D,"ABCG2 rs2231142 GT, mean (SD)",4.13 (5.64) %
same,Ratio 20(S)-PPD/CK Cmax/D,"ABCG2 rs2231142 GT, mean (SD)",1.45 (2.39) %
same,20(S)-PPD AUClast/D,"ABCG2 rs2231142 TT, mean (SD)",2.05 (1.51)
same,20(S)-PPD Cmax/D,"ABCG2 rs2231142 TT, mean (SD)",0.06 (0.04)
same,Ratio 20(S)-PPD/CK AUClast/D,"ABCG2 rs2231142 TT, mean (SD)",12.95 (15.83) %
same,Ratio 20(S)-PPD/CK Cmax/D,"ABCG2 rs2231142 TT, mean (SD)",2.56 (3.02) %
same,20(S)-PPD AUClast/D,"ABCG2 rs2231148 AA, mean (SD)",0.68 (0.31)
same,20(S)-PPD Cmax/D,"ABCG2 rs2231148 AA, mean (SD)",0.03 (0.01)
same,Ratio 20(S)-PPD/CK AUClast/D,"ABCG2 rs2231148 AA, mean (SD)",3.01 (2.32) %
same,Ratio 20(S)-PPD/CK Cmax/D,"ABCG2 rs2231148 AA, mean (SD)",0.84 (0.60) %
same,20(S)-PPD AUClast/D,"ABCG2 rs2231148 AT, mean (SD)",0.93 (0.97)
same,20(S)-PPD Cmax/D,"ABCG2 rs2231148 AT, mean (SD)",0.03 (0.04)
same,Ratio 20(S)-PPD/CK AUClast/D,"ABCG2 rs2231148 AT, mean (SD)",4.06 (6.40) %
same,Ratio 20(S)-PPD/CK Cmax/D,"ABCG2 rs2231148 AT, mean (SD)",1.42 (2.72) %
same,20(S)-PPD AUClast/D,"ABCG2 rs2231148 TT, mean (SD)",0.80 (0.80)
same,20(S)-PPD Cmax/D,"ABCG2 rs2231148 TT, mean (SD)",0.03 (0.02)
same,Ratio 20(S)-PPD/CK AUClast/D,"ABCG2 rs2231148 TT, mean (SD)",4.75 (7.36) %
same,Ratio 20(S)-PPD/CK Cmax/D,"ABCG2 rs2231148 TT, mean (SD)",1.11 (1.45) %
same,20(S)-PPD AUClast/D,"ABCG2 rs2725248 AA, mean (SD)",0.69 (0.78)
same,20(S)-PPD Cmax/D,"ABCG2 rs2725248 AA, mean (SD)",0.02 (0.03)
same,Ratio 20(S)-PPD/CK AUClast/D,"ABCG2 rs2725248 AA, mean (SD)",3.94 (7.05) %
same,Ratio 20(S)-PPD/CK Cmax/D,"ABCG2 rs2725248 AA, mean (SD)",0.92 (1.40) %
same,20(S)-PPD AUClast/D,"ABCG2 rs2725248 CA, mean (SD)",1.05 (0.79)
same,20(S)-PPD Cmax/D,"ABCG2 rs2725248 CA, mean (SD)",0.04 (0.03)
same,Ratio 20(S)-PPD/CK AUClast/D,"ABCG2 rs2725248 CA, mean (SD)",4.84 (5.49) %
same,Ratio 20(S)-PPD/CK Cmax/D,"ABCG2 rs2725248 CA, mean (SD)",1.53 (2.29) %
same,20(S)-PPD AUClast/D,"ABCG2 rs2725248 CC, mean (SD)",0.96 (1.03)
same,20(S)-PPD Cmax/D,"ABCG2 rs2725248 CC, mean (SD)",0.03 (0.03)
same,Ratio 20(S)-PPD/CK AUClast/D,"ABCG2 rs2725248 CC, mean (SD)",3.24 (3.92) %
